Test results reported in ChEMBL document CHEMBL1133115, “Synthesis, biological evaluation, and conformational analysis of A-ring diastereomers of 2-methyl-1,25-dihydroxyvitamin D(3) and their 20-epimers: unique activity profiles depending on the stereochemistry of the A-ring and at C-20” (2000).
“And” between values parts separate entries of the source, which are not always exact repeats. Equal values may be shown once.

How the values were obtained:
HL-60 [1] = assay: Differentiation inducing effect on HL-60 cells; assay type: functional, Homo sapiens
How it was run: (§1)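 Line 1 is binding to bovine thymus vitamin D receptor. Lines 3 and 6 are differentiation induction in HL-60 cells.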

Rattus norvegicus [2] = species: Rattus norvegicus; assay: Bone calcium-mobilizing (BCM) activity at 260 pmol/day *7day in vitamin D deficient rats on a low-calcium diet ([…]); assay type: functional
How it was run: (§2)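 Vitamin D-deficient rats on a low-calcium diet were given the analogue intraperitoneally once daily for 7 consecutive days during the last week, in propylene glycol/ethanol (95:5). Controls received vehicle only. Serum calcium (mg/100 mL) was measured 24 h after the last dose, with 5-6 rats/group. Results are mean ± SEM, compared with control by Student's t-test.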

Rattus norvegicus [3] = species: Rattus norvegicus; assay: evaluated for increasing effect of serum calcium level in normal rats(Ca); assay type: functional
How it was run: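 Normal male Sprague-Dawley rats were used to measure elevation of serum calcium level. Potency is expressed relative to 1α,25-dihydroxyvitamin D3, which is set at 100.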

Rattus norvegicus [4] = species: Rattus norvegicus; assay: Bone calcium-mobilizing (BCM) activity at 500 pmol/day/7days in vitamin D deficient rats on a low calcium diet (0.02% Ca); assay type: functional; how it was run: as §2
HL-60 [5] = assay: evaluated for differentiation inducing effect on HL-60 cells, relative potency with respect to 1-alpha, 25-Dihydroxyvitamin D3; assay type: functional, Homo sapiens; how it was run: as §1
[6] = target: T1, Vitamin D3 receptor (Bos taurus) (UniProt Q28037); assay: Binding affinity for bovine thymus vitamin D3 receptor; how it was run: as §1
T1 sequence (whole entry): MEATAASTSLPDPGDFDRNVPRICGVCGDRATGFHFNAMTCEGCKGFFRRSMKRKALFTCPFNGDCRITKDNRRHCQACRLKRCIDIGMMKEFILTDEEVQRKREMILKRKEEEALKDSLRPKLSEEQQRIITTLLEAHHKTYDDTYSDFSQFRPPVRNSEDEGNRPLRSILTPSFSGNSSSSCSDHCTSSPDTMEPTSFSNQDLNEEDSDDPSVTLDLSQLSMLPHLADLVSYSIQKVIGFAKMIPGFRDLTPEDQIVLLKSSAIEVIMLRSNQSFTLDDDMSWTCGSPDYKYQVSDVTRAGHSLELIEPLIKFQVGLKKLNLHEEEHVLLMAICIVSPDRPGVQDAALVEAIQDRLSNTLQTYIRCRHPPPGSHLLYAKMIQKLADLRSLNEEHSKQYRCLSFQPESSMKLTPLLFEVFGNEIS

[7] = system: Vitamin D-binding protein (Bos taurus); assay: Binding affinity for calf serum vitamin D-binding protein
Rattus norvegicus [8] = species: Rattus norvegicus; assay: Bone Calcium-Mobilizing (BCM) activity (260 pmol/day/7 days) in Vitamin D-Deficient Rats on a Low-Calcium Diet; assay type: functional; how it was run: as §2
Rattus norvegicus [9] = species: Rattus norvegicus; assay: Bone Calcium-Mobilizing (BCM) activity (260 pmol/day/7 days) in Vitamin D-Deficient Rats on a Low-Calcium Diet (0.02% Ca diet); assay type: functional; how it was run: as §2

| SMILES | Relative potency (HL-60 [1]) | BCM serum Ca (Rattus norvegicus [2]) [mg 100ml-1] | Relative potency (Rattus norvegicus [3]) | BCM serum Ca (Rattus norvegicus [4]) [mg 100ml-1] | also measured |
| --- | --- | --- | --- | --- | --- |
| C=C1/C(=C\C=C2/CCC[C@]3(C)[C@@H]([C@H](C)CCCC(C)(C)O)CC[C@@H]23)C[C@@H](O)[C@H](C)[C@@H]1O (stereo in doubt; form 1) | 200 | <6 | 400 | – | – |
| C=C1/C(=C\C=C2/CCC[C@]3(C)[C@@H]([C@H](C)CCCC(C)(C)O)CC[C@@H]23)C[C@@H](O)[C@@H](C)[C@@H]1O (stereo in doubt; form 1) | 2600 | 4.6 | 115 | 4.4 | – |
| C=C1/C(=C\C=C2/CCC[C@]3(C)[C@@H]([C@@H](C)CCCC(C)(C)O)CC[C@@H]23)C[C@H](O)[C@@H](C)[C@H]1O (stereo in doubt; form 1) [listing 1 of 2 here] | 190 | 4.4 | 19 | 4.4 | – |
| C=C1/C(=C\C=C2/CCC[C@]3(C)[C@@H]([C@@H](C)CCCC(C)(C)O)CC[C@@H]23)C[C@H](O)[C@@H](C)[C@@H]1O (stereo in doubt; form 1) [listing 1 of 2 here] | 6 | 4.4 | – | 4.3 | – |
| C=C1/C(=C\C=C2/CCC[C@]3(C)[C@@H]([C@H](C)CCCC(C)(C)O)CC[C@@H]23)C[C@@H](O)[C@H](C)[C@H]1O (stereo in doubt; form 1) | 3 | 4.8 | – | 4.7 | – |
| C=C1/C(=C\C=C2/CCC[C@]3(C)[C@@H]([C@H](C)CCCC(C)(C)O)CC[C@@H]23)C[C@H](O)[C@H](C)[C@@H]1O (stereo in doubt; form 1) | – | 4.2 | – | 4.1 | – |
| C=C1/C(=C\C=C2/CCC[C@]3(C)[C@@H]([C@H](C)CCCC(C)(C)O)CC[C@@H]23)C[C@H](O)[C@H](C)[C@H]1O (stereo in doubt; form 1) | 1 | 4.3 | – | 4.4 | – |
| C=C1/C(=C\C=C2/CCC[C@]3(C)[C@@H]([C@H](C)CCCC(C)(C)O)CC[C@@H]23)C[C@@H](O)[C@@H](C)[C@H]1O (stereo in doubt; form 1) | – | 4.9 | – | 5 | Relative potency (HL-60 [5]): 1 |
| C=C1/C(=C\C=C2/CCC[C@]3(C)[C@@H]([C@@H](C)CCCC(C)(C)O)CC[C@@H]23)C[C@H](O)[C@@H](C)[C@@H]1O (stereo in doubt; form 1) [listing 2 of 2 here] | – | – | – | – | Relative potency [6]: < 0.1; Relative potency [7]: < 0.3 |
| C=C1/C(=C\C=C2/CCC[C@]3(C)[C@@H]([C@@H](C)CCCC(C)(C)O)CC[C@@H]23)C[C@H](O)[C@@H](C)[C@H]1O (stereo in doubt; form 1) [listing 2 of 2 here] | – | – | – | – | Relative potency [6]: 7; Relative potency [7]: < 0.3 |
| C=C1/C(=C\C=C2/CCC[C@]3(C)[C@@H]([C@H](C)CCCC(C)(C)O)CC[C@@H]23)C[C@@H](O)[C@H](C)[C@@H]1O (stereo in doubt; form 2) | 59000 | <5.8 | 655 | <7.8 | – |
| C=C1/C(=C\C=C2/CCC[C@]3(C)[C@@H]([C@H](C)CCCC(C)(C)O)CC[C@@H]23)C[C@@H](O)[C@@H](C)[C@@H]1O (stereo in doubt; form 2) | 10 | 4.1 | 2 | <5 | – |
| C=C1/C(=C\C=C2/CCC[C@]3(C)[C@@H]([C@@H](C)CCCC(C)(C)O)CC[C@@H]23)C[C@H](O)[C@@H](C)[C@H]1O (stereo in doubt; form 2) [listing 1 of 2 here] | 3 | 4.1 | – | 3.8 | – |
| C=C1/C(=C\C=C2/CCC[C@]3(C)[C@@H]([C@@H](C)CCCC(C)(C)O)CC[C@@H]23)C[C@H](O)[C@@H](C)[C@@H]1O (stereo in doubt; form 2) [listing 1 of 2 here] | 1.5 | <5.2 | – | <5.4 | – |
| C=C1/C(=C\C=C2/CCC[C@]3(C)[C@@H]([C@H](C)CCCC(C)(C)O)CC[C@@H]23)C[C@@H](O)[C@H](C)[C@H]1O (stereo in doubt; form 2) | 1 | 4.4 | – | 4.3 | – |
| C=C1/C(=C\C=C2/CCC[C@]3(C)[C@@H]([C@H](C)CCCC(C)(C)O)CC[C@@H]23)C[C@H](O)[C@H](C)[C@@H]1O (stereo in doubt; form 2) | 730 | <4.6 | 144 | 4.6 | – |
| C=C1/C(=C\C=C2/CCC[C@]3(C)[C@@H]([C@H](C)CCCC(C)(C)O)CC[C@@H]23)C[C@H](O)[C@H](C)[C@H]1O (stereo in doubt; form 2) | 0.5 | 3.9 | – | 3.9 | – |
| C=C1/C(=C\C=C2/CCC[C@]3(C)[C@@H]([C@H](C)CCCC(C)(C)O)CC[C@@H]23)C[C@@H](O)[C@@H](C)[C@H]1O (stereo in doubt; form 2) | 1.5 | <5 | – | <4.9 | – |
| C=C1/C(=C\C=C2/CCC[C@]3(C)[C@@H]([C@@H](C)CCCC(C)(C)O)CC[C@@H]23)C[C@H](O)[C@@H](C)[C@@H]1O (stereo in doubt; form 2) [listing 2 of 2 here] | – | – | – | – | Relative potency [6]: 0.3; Relative potency [7]: 21 |
| C=C1/C(=C\C=C2/CCC[C@]3(C)[C@@H]([C@@H](C)CCCC(C)(C)O)CC[C@@H]23)C[C@H](O)[C@@H](C)[C@H]1O (stereo in doubt; form 2) [listing 2 of 2 here] | – | – | – | – | Relative potency [6]: 0.8; Relative potency [7]: 1300 |
| C=C1/C(=C\C=C2/CCC[C@]3(C)[C@@H]([C@H](C)CCCC(C)(C)O)CC[C@@H]23)C[C@@H](O)C[C@@H]1O [CALCITRIOL] | 100 | <5.5 | 100 | – | Relative potency [6]: 100; BCM serum Ca (Rattus norvegicus [8]): <5.5 mg 100ml-1 and <5.4 mg 100ml-1 and <6 mg 100ml-1 and <6.1 mg 100ml-1; BCM serum Ca (Rattus norvegicus [9]): 6.8 mg 100ml-1 |
